As a reminder, the IC50 is the point on the concentration scale where inhibition reaches its midpoint.

The target in the first assay is Sodium/hydrogen exchanger (Oryctolagus cuniculus, UniProt P23791+P50482+P26432). Briefly: Sodium/hydrogen exchanger antiport activity was measured using [22]Na+ uptake inhibition assay in acidified rabbit erythrocytes. In kind it is cell-based. The procedure, abridged:
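Acidified rabbit erythrocytes; 22Na+ uptake measured in incubation buffer containing 10 mM Na+. Na+/H+-dependent uptake taken as the EIPA-sensitive portion of 22Na+ uptake.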
As to `C=C1CCS(=O)(=O)c2cc(C(=O)N=C(N)N)c(C)cc21`, the 50% inhibitory concentration (IC50) amounted to 29 nM. On the same count and under the same terms, then `Cc1cc2c(cc1C(=O)N=C(N)N)S(=O)(=O)C/C2=N\O`, with 16 nM; and `CCC1CS(=O)(=O)c2cc(C(=O)N=C(N)N)c(C)cc21` (stereo not drawn), with 24 nM; and `Cc1cc2c(cc1C(=O)N=C(N)N)S(=O)(=O)CCC2C` (stereo not drawn), with 45 nM. The same measure, in the same setting: with `COC1c2cc(C)c(C(=O)N=C(N)N)cc2S(=O)(=O)C1(C)C` (stereo not drawn) the figure was 27 nM; with `Cc1cc2c(cc1C(=O)N=C(N)N)S(=O)(=O)C(C)(C)C2C` (stereo not drawn), 14 nM; with `Cc1cc2c(cc1C(=O)N=C(N)N)S(=O)(=O)CCCC2`, 19 nM. In turn, `Cc1cc2c(cc1C(=O)N=C(N)N)S(=O)(=O)C(C)(C)C2=O` came in with an IC50 of 93 nM. `N=C(N)NC(=O)c1ccc2c(c1)S(=O)(=O)CC2` had an IC50 of 790 nM. The same measure, in the same setting: with `Cc1cc2c(cc1C(=O)N=C(N)N)S(=O)(=O)CC2O` (stereo not drawn) the figure was 70 nM.

As for `COC1(C)CS(=O)(=O)c2cc(C(=O)N=C(N)N)c(C)cc21` (stereo not drawn), the IC50 was 40 nM. Same read-out and setting: then `Cc1cc2c(cc1C(=O)N=C(N)N)S(=O)(=O)C(C)(C)CC2C` (stereo not drawn), with 38 nM; and `Cc1cc2c(cc1C(=O)N=C(N)N)S(=O)(=O)CC2`, with 60 nM.

Turning to `COC1CS(=O)(=O)c2cc(C(=O)N=C(N)N)ccc21` (stereo not drawn), the IC50 came to 700 nM. `CO/N=C1\CS(=O)(=O)c2cc(C(=O)N=C(N)N)c(C)cc21` showed an IC50 of 45 nM. For `Cc1cc2c(cc1C(=O)N=C(N)N)S(=O)(=O)CC2C(C)C` (stereo not drawn), the IC50 came to 21 nM. `CCC1(O)CS(=O)(=O)c2cc(C(=O)N=C(N)N)c(C)cc21` (stereo not drawn) registered a half-maximal inhibitory concentration (IC50) of 34 nM. Still for that read-out and setting: then `Cc1cc2c(cc1C(=O)N=C(N)N)S(=O)(=O)CC21OCCO1`, with 60 nM.

As for `Cc1cc2c(cc1C(=O)N=C(N)N)S(=O)(=O)CC2C` (stereo not drawn), the IC50 is 44 nM. As to `COC1CS(=O)(=O)c2cc(C(=O)N=C(N)N)c(C)cc21` (stereo not drawn), the IC50 was found to be 96 nM. Still for that read-out and setting: with `Cc1cc2c(cc1C(=O)N=C(N)N)S(=O)(=O)C(C)(C)C2(C)O` (stereo not drawn) the figure was 17 nM. `CC1(C)CCS(=O)(=O)c2cc(C(=O)N=C(N)N)ccc21`: the IC50 stood at 2200 nM. Still for that read-out and setting: then `Cc1cc2c(cc1C(=O)N=C(N)N)S(=O)(=O)CC2(C)O` (stereo not drawn), with 30 nM. On the same count and under the same terms, then `Cc1cc2c(cc1C(=O)N=C(N)N)S(=O)(=O)CCC21OCCO1`, with 130 nM; and `Cc1cc2c(cc1C(=O)N=C(N)N)S(=O)(=O)CCCO2`, with 28 nM. Same read-out and setting: then `CC1(C)CC(C)(C)S(=O)(=O)c2cc(C(=O)N=C(N)N)ccc21`, with 360 nM; and `Cc1cc2c(cc1C(=O)N=C(N)N)S(=O)(=O)CCC2=O`, with 96 nM. For the molecule `Cc1cc2c(cc1C(=O)N=C(N)N)S(=O)(=O)CCC2`, the IC50 was 95 nM. Still for that read-out and setting: with `Cc1cc2c(cc1C(=O)N=C(N)N)S(=O)(=O)CC2(O)Cc1ccccc1` (stereo not drawn) the figure was 43 nM; with `N=C(N)NC(=O)c1ccc2c(c1)S(=O)(=O)CC2O` (stereo not drawn), 1500 nM. In turn, `CC(C)=C1CS(=O)(=O)c2cc(C(=O)N=C(N)N)c(C)cc21` came in with an IC50 of 54 nM.

As to `C=C1c2cc(C)c(C(=O)N=C(N)N)cc2S(=O)(=O)C1(C)C`, the IC50 is 13 nM. `Cc1cc2c(cc1C(=O)N=C(N)N)S(=O)(=O)C(C)(C)C2O` (stereo not drawn) came in with an IC50 of 28 nM. Molecule `Cc1cc2c(cc1C(=O)N=C(N)N)S(=O)(=O)CC2N` (stereo not drawn) had a half-inhibitory concentration (IC50) of 116 nM.

Consider `CC1=C(N)c2cc(C)c(C(=O)N=C(N)N)cc2S1(=O)=O`, for which the IC50 stood at 56 nM. On the same count and under the same terms, with `Cc1cc2c(cc1C(=O)N=C(N)N)S(=O)(=O)C(C)(C)CO2` the figure was 36 nM.

The next assay is filed under the species Homo sapiens. The experiment in a line: Concentration to achieve half-maximal inhibition of acid-induced swelling in human platelets using platelet swelling assay(PSA). Type of assay: functional. The procedure, abridged:
(§1)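 Human platelet-rich plasma from citrated venous blood (centrifuged 1000 rpm, 20 min, RT; pH adjusted to 7.4; used within 4–5 h). Final 2 × 10^8 platelets/mL in pH 6.6 buffer: 120 mM Na propionate, 20 mM K propionate, 20 mM HEPES, 10 mM glucose, 5 mM KCl, 1 mM MgCl2, 1 mM CaCl2, 0.86% DMSO. Swelling followed as absorbance drop at 680 nm over 4 min.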
Regarding `C=C1CCS(=O)(=O)c2cc(C(=O)N=C(N)N)c(C)cc21`, the IC50 came out at 1370 nM.

The species named for the next assay is Homo sapiens. The experiment in a line: Concentration to achieve half-maximal inhibition of acid-induced swelling in human platelets using platelet swelling assay. In kind it is functional. The procedure, abridged:
as §1
`Cc1cc2c(cc1C(=O)N=C(N)N)S(=O)(=O)C/C2=N\O` showed an IC50 of 197 nM.

The molecule `CCC1CS(=O)(=O)c2cc(C(=O)N=C(N)N)c(C)cc21` (stereo not drawn) yielded an IC50 of 78 nM.

As for `Cc1cc2c(cc1C(=O)N=C(N)N)S(=O)(=O)CCC2C` (stereo not drawn), it took 655 nM to reach half-maximal inhibition (IC50). Same read-out and setting: then `COC1c2cc(C)c(C(=O)N=C(N)N)cc2S(=O)(=O)C1(C)C` (stereo not drawn), with 138 nM.

As to `Cc1cc2c(cc1C(=O)N=C(N)N)S(=O)(=O)C(C)(C)C2C` (stereo not drawn), the IC50 is 306 nM.

`Cc1cc2c(cc1C(=O)N=C(N)N)S(=O)(=O)CCCC2` displayed an IC50 of 274 nM. `Cc1cc2c(cc1C(=O)N=C(N)N)S(=O)(=O)C(C)(C)C2=O` showed an IC50 of 354 nM. Same read-out and setting: then `N=C(N)NC(=O)c1ccc2c(c1)S(=O)(=O)CC2`, with above 100000 nM.

In turn, `Cc1cc2c(cc1C(=O)N=C(N)N)S(=O)(=O)CC2O` (stereo not drawn) displayed an IC50 of 1050 nM. Still for that read-out and setting: with `COC1(C)CS(=O)(=O)c2cc(C(=O)N=C(N)N)c(C)cc21` (stereo not drawn) the figure was 321 nM; with `Cc1cc2c(cc1C(=O)N=C(N)N)S(=O)(=O)C(C)(C)CC2C` (stereo not drawn), 1100 nM; with `Cc1cc2c(cc1C(=O)N=C(N)N)S(=O)(=O)CC2`, 587 nM.

Turning to `COC1CS(=O)(=O)c2cc(C(=O)N=C(N)N)ccc21` (stereo not drawn), the IC50 is above 100000 nM.

`CO/N=C1\CS(=O)(=O)c2cc(C(=O)N=C(N)N)c(C)cc21` registered an IC50 of 521 nM.

Molecule `Cc1cc(-n2cccc2)c(S(C)(=O)=O)cc1C(=O)N=C(N)N` [ENIPORIDE] showed an IC50 of 32 nM. Still for that read-out and setting: then `Cc1cc2c(cc1C(=O)N=C(N)N)S(=O)(=O)CC2C(C)C` (stereo not drawn), with 77 nM; and `CCC1(O)CS(=O)(=O)c2cc(C(=O)N=C(N)N)c(C)cc21` (stereo not drawn), with 77 nM. Still for that read-out and setting: then `CC(C)c1ccc(C(=O)N=C(N)N)cc1S(C)(=O)=O` [CARIPORIDE], with 117 nM.

As to `Cc1cc2c(cc1C(=O)N=C(N)N)S(=O)(=O)CC21OCCO1`, the midpoint of inhibition, the IC50, lay at 485 nM.

In turn, `Cc1cc2c(cc1C(=O)N=C(N)N)S(=O)(=O)CC2C` (stereo not drawn) registered an IC50 of 182 nM. In turn, `COC1CS(=O)(=O)c2cc(C(=O)N=C(N)N)c(C)cc21` (stereo not drawn) yielded an IC50 of 208 nM. `Cc1cc2c(cc1C(=O)N=C(N)N)S(=O)(=O)C(C)(C)C2(C)O` (stereo not drawn) returned an IC50 of 102 nM. The same measure, in the same setting: then `Cc1cc2c(cc1C(=O)N=C(N)N)S(=O)(=O)CC2(C)O` (stereo not drawn), with 115 nM; and `Cc1cc2c(cc1C(=O)N=C(N)N)S(=O)(=O)CCC21OCCO1`, with 1180 nM. On the same count and under the same terms, then `Cc1cc2c(cc1C(=O)N=C(N)N)S(=O)(=O)CCCO2`, with 537 nM; and `CC1(C)CC(C)(C)S(=O)(=O)c2cc(C(=O)N=C(N)N)ccc21`, with 2080 nM; and `Cc1cc2c(cc1C(=O)N=C(N)N)S(=O)(=O)CCC2=O`, with 3670 nM.

`Cc1cc2c(cc1C(=O)N=C(N)N)S(=O)(=O)CCC2` displayed an IC50 of 14300 nM. Still for that read-out and setting: with `Cc1cc2c(cc1C(=O)N=C(N)N)S(=O)(=O)CC2(O)Cc1ccccc1` (stereo not drawn) the figure was 157 nM; with `N=C(N)NC(=O)c1ccc2c(c1)S(=O)(=O)CC2O` (stereo not drawn), above 100000 nM; with `CC(C)=C1CS(=O)(=O)c2cc(C(=O)N=C(N)N)c(C)cc21`, 5030 nM. Still for that read-out and setting: then `C=C1c2cc(C)c(C(=O)N=C(N)N)cc2S(=O)(=O)C1(C)C`, with 114 nM; and `Cc1cc2c(cc1C(=O)N=C(N)N)S(=O)(=O)C(C)(C)C2O` (stereo not drawn), with 258 nM; and `Cc1cc2c(cc1C(=O)N=C(N)N)S(=O)(=O)CC2N` (stereo not drawn), with 692 nM. The same measure, in the same setting: then `CC1=C(N)c2cc(C)c(C(=O)N=C(N)N)cc2S1(=O)=O`, with 2320 nM; and `Cc1cc2c(cc1C(=O)N=C(N)N)S(=O)(=O)C(C)(C)CO2`, with 843 nM.

(Values after ChEMBL document CHEMBL1131104, “Bicyclic acylguanidine Na+/H+ antiporter inhibitors” (J Med Chem, 1998).)
